From ChEMBL document CHEMBL1135929, “Investigation of potential bioisosteric replacements for the carboxyl groups of peptidomimetic inhibitors of protein tyrosine phosphatase 1B: identification of a tetrazole-containing inhibitor with cellular activity” (J Med Chem, 2002)

Assays:
[1] = target: T1, Tyrosine-protein phosphatase non-receptor type 1 (Homo sapiens) (UniProt P18031); test: Percent inhibition against Protein-tyrosine phosphatase 1B at a 1 uM concentration
T1 sequence (whole entry): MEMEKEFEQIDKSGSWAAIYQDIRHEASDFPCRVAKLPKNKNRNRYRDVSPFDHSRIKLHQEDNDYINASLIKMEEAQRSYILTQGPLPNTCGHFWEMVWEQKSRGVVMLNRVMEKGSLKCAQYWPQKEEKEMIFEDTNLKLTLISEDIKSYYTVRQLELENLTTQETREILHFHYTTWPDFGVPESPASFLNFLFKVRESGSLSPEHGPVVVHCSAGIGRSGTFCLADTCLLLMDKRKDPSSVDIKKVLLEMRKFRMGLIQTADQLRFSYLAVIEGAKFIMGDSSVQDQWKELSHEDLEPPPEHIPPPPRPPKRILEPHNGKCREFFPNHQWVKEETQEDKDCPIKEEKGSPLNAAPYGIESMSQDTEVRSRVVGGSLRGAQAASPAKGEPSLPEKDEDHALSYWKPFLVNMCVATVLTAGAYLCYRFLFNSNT

[2] = target: T2, Tyrosine-protein phosphatase non-receptor type 11 (Homo sapiens) (UniProt Q06124); test: Percent inhibition against Tyrosine phosphatase SHP2 at 100 uM
T2 sequence (whole entry): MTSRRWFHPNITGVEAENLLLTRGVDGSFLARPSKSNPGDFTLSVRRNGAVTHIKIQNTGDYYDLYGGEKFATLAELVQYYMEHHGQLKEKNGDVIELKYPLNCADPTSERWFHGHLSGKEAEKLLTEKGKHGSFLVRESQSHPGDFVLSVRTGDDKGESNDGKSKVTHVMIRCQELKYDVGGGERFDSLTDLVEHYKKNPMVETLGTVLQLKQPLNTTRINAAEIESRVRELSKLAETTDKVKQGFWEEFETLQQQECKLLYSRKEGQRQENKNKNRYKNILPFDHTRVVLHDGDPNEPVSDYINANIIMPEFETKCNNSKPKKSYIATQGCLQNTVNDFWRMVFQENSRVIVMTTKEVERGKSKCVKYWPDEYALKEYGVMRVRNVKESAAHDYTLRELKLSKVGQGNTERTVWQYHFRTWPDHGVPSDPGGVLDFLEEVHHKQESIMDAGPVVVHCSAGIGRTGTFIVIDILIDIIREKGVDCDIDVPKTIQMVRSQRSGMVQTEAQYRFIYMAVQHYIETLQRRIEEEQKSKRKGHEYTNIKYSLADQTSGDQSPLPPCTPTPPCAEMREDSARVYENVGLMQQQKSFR
Procedure, shortened: (§1)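 For specificity screening, recombinant purified LAR and SHP-2 were each tested with compound at 100 µM, reported as % inhibition.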

[3] = target: Receptor-type tyrosine-protein phosphatase F (Homo sapiens) (UniProt P10586); test: Percent inhibition against Protein-tyrosine phosphatase Lar at 100 uM; procedure, shortened: as §1
[4] = target: T1, Tyrosine-protein phosphatase non-receptor type 1 (Homo sapiens); test: Percent inhibition against Protein-tyrosine phosphatase 1B at a 100 uM concentration
Procedure, shortened: (§2)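 PTP1B inhibition was read as pNPP hydrolysis, with compound at a single fixed concentration and activity given as % inhibition. Some entries were measured on PTP1, the rat homologue of PTP1B.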

[5] = target: T1, Tyrosine-protein phosphatase non-receptor type 1 (Homo sapiens); test: Percent inhibition against Protein-tyrosine phosphatase 1B at a 10 uM concentration
[6] = target: T3, Tyrosine-protein phosphatase non-receptor type 1 (Homo sapiens, UniProt P18031); test: Inhibition constant of compound against Protein-tyrosine phosphatase 1B
T3 sequence (P18031 whole entry): T1 sequence (whole entry)

[7] = target: Tyrosine-protein phosphatase non-receptor type 11 (SHP-2) (Homo sapiens) (UniProt Q06124); test: Percent inhibition of compound against Tyrosine phosphatase SHP2 at 100 uM
[8] = target: T4, Tyrosine-protein phosphatase non-receptor type 1 (Rattus norvegicus) (UniProt P20417); test: Percent inhibition of compound against Protein-tyrosine phosphatase 1B at a 100 uM concentration; procedure, shortened: as §2
T4 sequence (whole entry): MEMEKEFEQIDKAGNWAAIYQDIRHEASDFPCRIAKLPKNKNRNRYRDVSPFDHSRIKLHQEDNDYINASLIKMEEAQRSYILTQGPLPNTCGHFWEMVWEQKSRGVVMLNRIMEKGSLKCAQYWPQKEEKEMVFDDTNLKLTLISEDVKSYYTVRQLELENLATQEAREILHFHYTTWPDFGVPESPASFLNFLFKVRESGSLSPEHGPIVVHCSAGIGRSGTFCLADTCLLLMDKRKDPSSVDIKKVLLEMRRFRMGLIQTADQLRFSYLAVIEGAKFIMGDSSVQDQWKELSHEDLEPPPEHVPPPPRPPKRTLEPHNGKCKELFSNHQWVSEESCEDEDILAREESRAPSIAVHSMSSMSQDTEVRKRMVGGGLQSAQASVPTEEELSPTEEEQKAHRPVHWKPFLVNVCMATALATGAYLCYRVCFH

[9] = target: Receptor-type tyrosine-protein phosphatase F (Homo sapiens) (UniProt P10586); test: Percent inhibition of compound against Protein-tyrosine phosphatase Lar at 100 uM; procedure, shortened: as §1
Rattus norvegicus [10] = species: Rattus norvegicus; test: Effect on basal uptake without insulin into intact cells (L6 myocytes), to that of control cells; format: functional, cell-based
Rattus norvegicus [11] = species: Rattus norvegicus; test: Effect of compound (100 µM) on insulin (10 nM)-stimulated 2-deoxyglucose (2-DOG) uptake into L6 myocytes
[12] = target: T3, Tyrosine-protein phosphatase non-receptor type 1; test: Inhibitory constant against Protein-tyrosine phosphatase 1B
Procedure, shortened: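 Competitive inhibition of PTP1B was measured with pNPP as substrate. V vs S data were collected at various inhibitor concentrations, and Ki was computed by the Cornish-Bowden direct linear method.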

Chain of Receptor-type tyrosine-protein phosphatase F (Homo sapiens) (P10586 whole entry): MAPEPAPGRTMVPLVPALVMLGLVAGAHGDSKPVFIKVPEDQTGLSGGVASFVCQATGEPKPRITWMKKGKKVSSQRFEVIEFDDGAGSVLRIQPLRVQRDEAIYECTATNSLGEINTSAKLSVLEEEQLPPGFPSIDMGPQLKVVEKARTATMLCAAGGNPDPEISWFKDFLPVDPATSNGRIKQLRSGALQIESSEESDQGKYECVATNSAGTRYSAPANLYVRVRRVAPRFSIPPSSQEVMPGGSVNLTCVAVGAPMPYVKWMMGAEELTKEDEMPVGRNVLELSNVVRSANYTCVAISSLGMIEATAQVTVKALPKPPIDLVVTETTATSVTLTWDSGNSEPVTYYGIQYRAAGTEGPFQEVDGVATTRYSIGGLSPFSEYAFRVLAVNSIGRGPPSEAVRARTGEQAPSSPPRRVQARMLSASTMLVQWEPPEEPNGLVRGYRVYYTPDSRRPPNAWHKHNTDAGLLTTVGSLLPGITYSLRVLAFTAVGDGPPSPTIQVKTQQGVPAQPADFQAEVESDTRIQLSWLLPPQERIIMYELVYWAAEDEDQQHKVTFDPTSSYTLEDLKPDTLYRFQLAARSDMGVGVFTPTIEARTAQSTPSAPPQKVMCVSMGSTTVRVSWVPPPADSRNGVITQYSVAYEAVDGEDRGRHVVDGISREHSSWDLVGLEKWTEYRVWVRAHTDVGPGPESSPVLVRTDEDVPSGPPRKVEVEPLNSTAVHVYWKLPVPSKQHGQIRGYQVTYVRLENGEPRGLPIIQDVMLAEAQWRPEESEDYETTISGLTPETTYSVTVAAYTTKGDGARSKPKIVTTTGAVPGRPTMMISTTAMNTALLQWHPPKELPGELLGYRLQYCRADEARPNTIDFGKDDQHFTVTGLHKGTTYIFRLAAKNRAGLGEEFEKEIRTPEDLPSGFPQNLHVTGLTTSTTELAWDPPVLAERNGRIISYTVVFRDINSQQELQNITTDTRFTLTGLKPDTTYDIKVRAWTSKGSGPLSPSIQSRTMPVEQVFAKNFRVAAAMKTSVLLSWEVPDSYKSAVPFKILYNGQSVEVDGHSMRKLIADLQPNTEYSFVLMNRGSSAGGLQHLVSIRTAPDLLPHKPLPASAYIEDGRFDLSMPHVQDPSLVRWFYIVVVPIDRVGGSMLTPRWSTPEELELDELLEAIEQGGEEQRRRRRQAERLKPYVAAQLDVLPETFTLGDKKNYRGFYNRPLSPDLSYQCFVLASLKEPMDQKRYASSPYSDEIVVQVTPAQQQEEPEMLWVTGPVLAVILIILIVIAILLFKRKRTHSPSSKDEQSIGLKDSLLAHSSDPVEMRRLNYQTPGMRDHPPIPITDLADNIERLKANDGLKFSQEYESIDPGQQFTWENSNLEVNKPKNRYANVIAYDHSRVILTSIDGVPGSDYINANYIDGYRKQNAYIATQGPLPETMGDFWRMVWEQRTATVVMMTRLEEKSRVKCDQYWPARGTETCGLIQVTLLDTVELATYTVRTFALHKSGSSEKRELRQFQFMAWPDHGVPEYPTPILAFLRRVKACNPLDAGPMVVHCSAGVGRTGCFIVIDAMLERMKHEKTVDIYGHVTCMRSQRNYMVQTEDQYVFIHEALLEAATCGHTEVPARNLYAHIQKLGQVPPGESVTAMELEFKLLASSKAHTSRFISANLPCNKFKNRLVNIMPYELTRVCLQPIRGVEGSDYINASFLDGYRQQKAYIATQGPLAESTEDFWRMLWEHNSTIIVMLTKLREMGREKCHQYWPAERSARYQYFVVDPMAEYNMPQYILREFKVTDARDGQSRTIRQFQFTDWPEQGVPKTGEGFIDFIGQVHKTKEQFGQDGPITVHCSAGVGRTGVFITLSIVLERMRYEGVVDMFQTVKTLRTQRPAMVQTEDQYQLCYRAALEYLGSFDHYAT

Structure (SMILES)	inhibition [1]	inhibition [2]	inhibition [3]	inhibition [4]	inhibition [5]	Ki [6]	inhibition [7]	inhibition [8]	inhibition [9]	Uptake (Rattus norvegicus [10])	Uptake (Rattus norvegicus [11])	Ki [12]
CCCCCNC(=O)[C@H](Cc1ccc(OCC(=O)O)c(C(=O)OC)c1)NC(=O)[C@H](Cc1ccccc1)NC(=O)OC(C)(C)C	3%	0%	0%	4%	2%							
CCCCCNC(=O)[C@H](Cc1ccc(OCC(=O)O)c(CCC(=O)O)c1)NC(=O)[C@H](Cc1ccccc1)NC(=O)OC(C)(C)C	3%	1%	13%	18%	4%							
CCCCCNC(=O)C(Cc1ccc(OCC(=O)O)c(C(=O)O)c1)NC(=O)CCC(=O)O (stereo unspecified)		5%	0%			6.5 µM						
CCCCCNC(=O)[C@H](Cc1ccc(OCC(=O)O)c(C(=O)NO)c1)NC(=O)[C@H](Cc1ccccc1)NC(=O)OC(C)(C)C	5%	6%	3%	54%	13%							
CCCCCNC(=O)C(Cc1ccc(OCC(=O)O)c(C(C)=O)c1)NC(=O)CCC(=O)O (stereo unspecified)							1%	8%	-2%			
CCCCCNC(=O)[C@H](Cc1ccc(OCC(=O)O)c(C#CC(=O)O)c1)NC(=O)[C@H](Cc1ccccc1)NC(=O)OC(C)(C)C	1%	1%	1%	16%	3%							
CCCCCNC(=O)C(Cc1ccc(OCC#N)c(C(=O)O)c1)NC(=O)CCC(=O)O (stereo unspecified)		0%	0%	3%								
CCCCCNC(=O)[C@H](Cc1ccc(OCC(=O)O)c(-c2nn[nH]n2)c1)NC(=O)[C@H](Cc1ccccc1)NC(=O)OC(C)(C)C	27%	1%	0%	97%	77%					99%	147%	2 µM
CCCCCNC(=O)[C@H](Cc1ccc(OCC(N)=O)c(C(=O)O)c1)NC(=O)[C@H](Cc1ccccc1)NC(=O)OC(C)(C)C	0%	0%	0%	0%	0%							
CCCCCNC(=O)C(Cc1ccc(OCC(=O)O)c(C#N)c1)NC(=O)CCC(=O)O (stereo unspecified)		0%	0%	4%								
CCCCCNC(=O)[C@H](Cc1ccc(OCC(=O)O)c(C(=O)O)c1)NC(=O)[C@H](Cc1ccccc1)NC(=O)OC(C)(C)C	30%	2%	0%	97%	78%							2 µM
CCCCCNC(=O)C(Cc1ccc(OCCO)c(C(=O)O)c1)NC(=O)CCC(=O)O (stereo unspecified)		0%	0%	4%								
CCCCCNC(=O)[C@H](Cc1ccc(OCC(=O)O)c(-c2cc(O)no2)c1)NC(=O)[C@H](Cc1ccccc1)NC(=O)OC(C)(C)C	1%		0%	9%	1%							
CCCCCNC(=O)[C@H](Cc1ccc(OCc2nn[nH]n2)c(C(=O)O)c1)NC(=O)[C@H](Cc1ccccc1)NC(=O)OC(C)(C)C	1%	5%	0%	17%	3%							
CCCCCNC(=O)[C@H](Cc1ccc(OCC(=O)OC)c(C(=O)O)c1)NC(=O)[C@H](Cc1ccccc1)NC(=O)OC(C)(C)C	3%	0%	0%	25%	5%							
CCCCCNC(=O)[C@H](Cc1ccc(OCC(=O)NO)c(C(=O)O)c1)NC(=O)[C@H](Cc1ccccc1)NC(=O)OC(C)(C)C	6%	4%	1%	30%	8%							
CCCCCNC(=O)C(Cc1ccc2c(c1)OCCOC2=O)NC(=O)CCC(=O)O (stereo unspecified)		0%	0%	1%								
